Hits are enriched below; roughly 3.9% of the tested compounds scored in any of these assays.
XBP1 UPR activ: activators of adaptive arm of unfolded protein response (XBP1). AID 463104. activation, % at 20 µM. CHO-XBP1 luciferase reporter, IRE1-XBP1 UPR activation, luminescence; percent of tunicamycin response, DMSO as zero. 330,000 compounds, 0.33% hits;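 active = versus positive control, 20 µM dose yields 30% or more activation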;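 note: 100% = tunicamycin at 10 µg/mL and 0% = DMSO only wells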
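Material: CHO cell line with stable XBP1 luciferase reporter; buffer or medium: F12 medium containing 10% fetal bovine serum; compound: single point, 20 µM final compound, 1% DMSO; incubation: 6 h treatment, 37 °C; measured by: glow luminescence from Steady-Glo reagent; evaluation: activation, % of tunicamycin; control set: tunicamycin high, DMSO low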
CHOP UPR activ: apoptotic UPR (CHOP) activation; AID 449763; activation, % at 10 µM; 330,000 compounds, 0.34% hits; CHO-CHOP luciferase reporter, luminescence; percent of tunicamycin response over DMSO baseline;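 active = at 10 µM dose, activation of 40% or more, normalized to positive control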;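 note: 100% = tunicamycin at 10 µg/mL and 0% = DMSO alone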
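assay system = CHO CHOP reporter cells | amount = 500 CHO-CHOP cells per well | buffer or medium = F12 with 10% FBS | incubation = 16-18 h cell attachment, then 6 h compound exposure, 37 °C | detection = luminescence read with Steady-Glo | read-out = percent activation relative to tunicamycin control | controls = tunicamycin high control, DMSO low control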
tim23-1 inh: tim23-1 yeast growth inhibition; S. cerevisiae tim23-1 growth, BacTiter-Glo luminescence, 24 h; inhibition, % at 20 µM; 330,000 compounds, 1.3% hits;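 active = growth inhibition of the mutant yeast at or above 50%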;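 note: temperature-sensitive mutant grown at 25 °C; plate controls were DMSO-treated mutant yeast for no effect and medium wells lacking yeast for full effect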
TIM10 inh: TIM10 yeast growth inhibition; S. cerevisiae TIM10 strain growth, BacTiter-Glo luminescence, 24 h; inhibition, % at 10 µM; 330,000 compounds, 1.4% hits;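 active = inhibition of 40% or more at the single tested concentration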;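 note: wild-type TIM10 isogenic control strain grown at permissive 25 °C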
tim10-1 inh: growth inhibitors of tim10-1 mutant yeast. 330,000 compounds, 2.2% hits. AID 463190. S. cerevisiae tim10-1 ts strain growth, BacTiter-Glo, 24 h. inhibition, % at 20 µM;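 active = inhibition of at least 40%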;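 note: mutant grown at 25 °C; 0% = DMSO wells with yeast and 100% = wells holding no yeast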
tim10-1 conf: tim10-1 yeast growth inhibition, confirmed | S. cerevisiae tim10-1 ts strain growth, BacTiter-Glo, 24 h | shares compounds with tim10-1 inh | 7,400 compounds, 56% hits | inhibition, % at 20 µM;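 active = inhibition of yeast growth at or above a set limit in either of two repeat tests at 20 µM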;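 note: tim10-1 mutant grown at permissive 25 °C to find synthetic lethal compounds; 0% = DMSO yeast wells and 100% = medium wells without yeast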
Active calls of the source: *; · = not tested or not shown.

SMILES	XBP1 UPR activ	CHOP UPR activ	tim23-1 inh	TIM10 inh	tim10-1 inh	tim10-1 conf
CC(C#N)Sc1nnc(-c2ccccc2F)n1C1CC1 (stereo not drawn)	-5.0	0.8	5.3	4.4	-12.2	·
Cc1noc(NS(=O)(=O)c2ccc(NC(=O)Nc3ccc(Cl)c(Cl)c3)cc2)c1C	-3.2	-1.9	14.6	17.0	46.3*	38.0*
CC(C)N(C(=O)COC(=O)c1cccc(S(=O)(=O)N2CC3(C)CC2CC(C)(C)C3)c1)C(C)C (stereo not drawn)	-1.3	3.2	29.8	31.1	22.2	·
COc1ccc([C@H]2[C@H]3C=CC[C@@H](C)[C@@H]3C(=O)N2Cc2ccccc2)cc1Cl	-4.1	-0.4	38.3	30.5	42.3*	30.0
COc1ccccc1-c1ccc(/C=C2\C=CC(=O)O2)o1	3.0	22.0	23.4	26.9	47.8*	36.4*
O=C(O)CCC(=O)Nc1cccc2cccnc12	10.3	1.3	-2.3	12.6	72.4*	1.0
Cc1ccc(S(=O)(=O)NCCC(=O)OCC(=O)NCCc2ccccc2)cc1C	-1.8	-1.7	-7.1	1.5	-2.5	·
CNC(=O)c1sc(-c2ccccc2)nc1C	2.9	2.7	-11.9	6.2	-6.3	·
CC(Cc1c[nH]c2ccccc12)C(=O)N1CCN(c2ccccc2F)CC1 (stereo not drawn)	-1.5	0.8	17.4	2.7	97.5*	18.5
O=C(Nc1sc2c(c1C(=O)O)CCC2)c1cccs1	-4.5	-3.3	28.5	18.1	18.8	·
CCN(CC)c1ncn(Cc2c(Cl)cccc2Cl)c2ncnc1-2	2.8	-2.4	39.1	9.3	41.8*	35.6*
COc1ccc(C2CC(c3ccc(Br)cc3)=NN2C(=O)CSC2=NN3CCCC(=O)N=C3S2)cc1 (stereo not drawn)	-6.7	7.4	37.3	30.5	36.2	·
CC(C)C(C(=O)NCC1CCCO1)N(Cc1ccccc1)C(=O)CNS(=O)(=O)c1ccccc1 (stereo not drawn)	3.0	-0.7	11.4	-6.0	-3.5	·
CN(C)CCCN(C(=O)c1cc(-c2cccs2)nc2ccccc12)c1nc2c(F)cccc2s1	0.7	3.0	-2.8	30.3	37.0	·
COc1cc(/C=C(/C#N)C(=O)Nc2ccccc2)c(Br)cc1OCc1ccc(C(=O)O)cc1	-1.1	-0.7	42.3	30.7	42.7*	39.9*
O=C(N/C(=C/c1ccco1)C(=O)N1CCCC1)c1cccs1	-1.6	1.0	5.1	3.0	14.5	·
CN(/N=C/c1cc(Br)cc(Br)c1O)c1ccccc1	-3.5	2.1	19.7	24.3	43.0*	35.3*
CCOC(=O)C1=C(C)OC(N)=C(C#N)C1c1c(C)nn(-c2ccccc2)c1Cl (stereo not drawn)	0.0	0.3	46.5	24.4	52.6*	34.5*
CCOC(=O)c1ccccc1NC(=O)COC(=O)CSc1ccccc1	4.1	-1.5	13.3	12.0	9.1	·
CN(C(=O)c1ccc2c(=O)n3c(nc2c1)CCCCC3)c1cccc(Cl)c1	3.1	4.8	24.6	15.4	-0.3	·
COc1cc(NC(=O)C2=C(N3CCOCC3)/C(=C/c3ccc(Cl)cc3)CC2)cc(OC)c1OC	5.7	13.3	30.7	19.6	44.0*	44.3*
C=C1CCC[C@]2(C)C[C@H]3OC(=O)C(CNC(C)CC)[C@H]3CC12 (stereo partly drawn)	0.1	0.9	31.3	30.3	42.9*	37.3*
CC(C)c1ccc(NC(=O)CCCN2C(=O)NC(C)(C)C2=O)cc1	-1.4	0.4	-8.6	-3.4	57.5*	1.7
Cc1ccc(C)c(C(=O)OCC(=O)N(C)c2ccccc2)c1	-0.4	-1.6	44.3	34.7	55.7*	43.5*
CC1(C)NC(=O)N(CCCC(=O)Nc2ccc(C(F)(F)F)cc2)C1=O	1.6	-1.5	-3.9	3.3	-9.2	·
CC(C)(C)Sc1ccc(/C=N/O)cc1[N+](=O)[O-]	2.4	-0.1	27.3	1.6	20.2	·
O=C(CSCC(=O)N1CCCCC1)Nc1nc(-c2ccc(Cl)s2)cs1	0.0	0.9	43.3	22.5	40.7*	36.1*
